Laboratory results reported in ChEMBL document CHEMBL5230168, “Design, synthesis, and biological evaluation of new arjunolic acid derivatives as anticancer agents” (RSC Med Chem, 2023).

How the values were obtained:
HT-29 [1] = experiment: Cytotoxicity against human HT-29 cells assessed as inhibition of cell growth incubated for 72 hrs by MTT assay; assay type: functional, cell-based; settings: HT-29, 72 h
Summary of the method: (§1)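 Cells seeded per well (HT-29 4500, PANC-1 4000, SK-MEL-28 3200, A375 1200, A549 2500, H2170 and BJ 10 000) and left 24 h. They were then exposed to increasing concentrations for 72 h and incubated 1 h with MTT 0.5 mg mL−1. Formazan was dissolved in DMSO and absorbance read at 550 nm. IC50 from three independent experiments. Final DMSO ≤0.5%.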

PANC-1 [2] = experiment: Cytotoxicity against human PANC-1 cells assessed as inhibition of cell growth incubated for 72 hrs by MTT assay; assay type: functional, cell-based; settings: PANC-1, 72 h; summary of the method: as §1
PANC-1 [3] = experiment: Potency index, ratio of Arjunolic acid IC50 to test compound IC50 for cytotoxicity against human PANC-1 cells assessed as inhibition of cell growth incubated for 72 hrs by MTT assay; assay type: functional
Summary of the method: (§2)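 Potency index: arjunolic acid IC50 divided by derivative IC50 from the 72 h MTT assay on HT-29 (4500 cells/well) or PANC-1 (4000 cells/well). IC50 from three independent experiments.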

HT-29 [4] = experiment: Potency index, ratio of Arjunolic acid IC50 to test compound IC50 for cytotoxicity against human HT-29 cells assessed as inhibition of cell growth incubated for 72 hrs by MTT assay; assay type: functional; summary of the method: as §2
A549 = experiment: Cytotoxicity against human A549 cells assessed as inhibition of cell growth incubated for 72 hrs by MTT assay; assay type: functional, cell-based; settings: A549, 72 h; summary of the method: as §1
SK-MEL-28 = experiment: Cytotoxicity against human SK-MEL-28 cells assessed as inhibition of cell growth incubated for 72 hrs by MTT assay; assay type: functional, cell-based; settings: SK-MEL-28, 72 h; summary of the method: as §1
A-375 = experiment: Cytotoxicity against human A-375 cells assessed as inhibition of cell growth incubated for 72 hrs by MTT assay; assay type: functional, cell-based; settings: A-375, 72 h; summary of the method: as §1
NCI-H2170 = experiment: Cytotoxicity against human NCI-H2170 cells assessed as inhibition of cell growth incubated for 72 hrs by MTT assay; assay type: functional, cell-based; settings: NCI-H2170, 72 h; summary of the method: as §1
[5] = Selectivity index, ratio of IC50 for cytotoxicity against human BJ cells to IC50 for cytotoxicity against human PANC-1; assay type: toxicity, cell-based; settings: BJ cells and PANC-1 cells, read-out: Ratio IC50
Summary of the method: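 Selectivity index: BJ fibroblast IC50 over PANC-1 IC50, both from the 72 h MTT assay with 24 h pre-seeding (10 000 and 4000 cells/well). IC50 from three independent experiments.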

[6] = Cytotoxicity against human BJ cells assessed as inhibition of cell growth incubated for 72 hrs by MTT assay; assay type: toxicity, cell-based; summary of the method: as §1

Compound | IC50 (HT-29 [1]) [µM] | IC50 (PANC-1 [2]) [µM] | other results
CC(=O)OC[C@@]1(C)[C@@H]2CC[C@]3(C)[C@H](CC=C4[C@@H]5CC(C)(C)CC[C@]5(C(=O)O)CC[C@]43C)[C@@]2(C)C[C@@H](OC(C)=O)[C@@H]1OC(C)=O | 12.4 | 14.9 | –
COC(=O)[C@]12CCC(C)(C)C[C@H]1C1=CC[C@@H]3[C@@]4(C)C[C@@H](O)OC[C@](C)(C=O)[C@@H]4CC[C@@]3(C)[C@]1(C)CC2 | 5.59 | 6.7 | –
CC1(C)CC[C@]2(C(=O)O)CC[C@]3(C)C(=CC[C@@H]4[C@@]5(C)C(C=O)=C[C@@](C)(CO)[C@@H]5CC[C@]43C)[C@@H]2C1 | 5.73 | 5.27 | –
CCNC(=O)[C@]12CCC(C)(C)C[C@H]1C1=CC[C@@H]3[C@@]4(C)C[C@@H](O)OC[C@](C)(C=O)[C@@H]4CC[C@@]3(C)[C@]1(C)CC2 | – | 22 | –
CNC(=O)[C@]12CCC(C)(C)C[C@H]1C1=CC[C@@H]3[C@@]4(C)C[C@@H](O)[C@H](O)[C@@](C)(CO)[C@@H]4CC[C@@]3(C)[C@]1(C)CC2 | > 30 | > 30 | –
CCOC(=O)[C@]12CCC(C)(C)C[C@H]1C1=CC[C@@H]3[C@@]4(C)C[C@@H](O)OC[C@](C)(C=O)[C@@H]4CC[C@@]3(C)[C@]1(C)CC2 | 6.7 | 7.14 | –
CCOC(=O)[C@]12CCC(C)(C)C[C@H]1C1=CC[C@@H]3[C@@]4(C)C[C@@H](O)[C@H](O)[C@@](C)(CO)[C@@H]4CC[C@@]3(C)[C@]1(C)CC2 | 11.6 | 20.2 | Ratio IC50 (PANC-1 [3]): 2.7; Ratio IC50 (HT-29 [4]): 3.1
CCNC(=O)[C@]12CCC(C)(C)C[C@H]1C1=CC[C@@H]3[C@@]4(C)C[C@@H](O)[C@H](O)[C@@](C)(CO)[C@@H]4CC[C@@]3(C)[C@]1(C)CC2 | 25.5 | 27.6 | –
C=CCOC(=O)[C@]12CCC(C)(C)C[C@H]1C1=CC[C@@H]3[C@@]4(C)C[C@@H](O)[C@H](O)[C@@](C)(CO)[C@@H]4CC[C@@]3(C)[C@]1(C)CC2 | 12.8 | 18.9 | Ratio IC50 (PANC-1 [3]): 3; Ratio IC50 (HT-29 [4]): 2.8
C=CCOC(=O)[C@]12CCC(C)(C)C[C@H]1C1=CC[C@@H]3[C@@]4(C)C[C@@H](O)OC[C@](C)(C=O)[C@@H]4CC[C@@]3(C)[C@]1(C)CC2 | 4.38 | 4.92 | –
CC1(C)CC[C@]2(C(=O)O)CC[C@]3(C)C(=CC[C@@H]4[C@@]5(C)C[C@@H](O)[C@H](O)[C@@](C)(CO)[C@@H]5CC[C@]43C)[C@@H]2C1 [ARJUNOLIC ACID] | 36.4 | 56.3 | –
CC(=O)OC[C@@]1(C)[C@@H]2CC[C@]3(C)[C@H](CC=C4[C@@H]5CC(C)(C)CC[C@]5(C(N)=O)CC[C@]43C)[C@@]2(C)C[C@@H](OC(C)=O)[C@@H]1OC(C)=O | 19.3 | 3.63 | Ratio IC50 (PANC-1 [3]): 15
COC(=O)[C@]12CCC(C)(C)C[C@H]1C1=CC[C@@H]3[C@@]4(C)C(C=O)=C[C@@](C)(CO)[C@@H]4CC[C@@]3(C)[C@]1(C)CC2 | 0.87 | 0.82 | IC50 (A549): 1220 nM; IC50 (SK-MEL-28): 850 nM; IC50 (A-375): 850 nM; IC50 (NCI-H2170): 2110 nM
COC(=O)[C@]12CCC(C)(C)C[C@H]1C1=CC[C@@H]3[C@@]4(C)C[C@@H](O)[C@H](O)[C@@](C)(CO)[C@@H]4CC[C@@]3(C)[C@]1(C)CC2 | 16.7 | 19.7 | Ratio IC50 (PANC-1 [3]): 2.7; Ratio IC50 (HT-29 [4]): 2.2
CCCCOC(=O)[C@]12CCC(C)(C)C[C@H]1C1=CC[C@@H]3[C@@]4(C)C[C@@H](O)[C@H](O)[C@@](C)(CO)[C@@H]4CC[C@@]3(C)[C@]1(C)CC2 | 13.7 | 20.2 | Ratio IC50 (PANC-1 [3]): 2.7; Ratio IC50 (HT-29 [4]): 2.7
CC1(C)CC[C@]2(C(N)=O)CC[C@]3(C)C(=CC[C@@H]4[C@@]5(C)C[C@@H](O)[C@H](O)[C@@](C)(CO)[C@@H]5CC[C@]43C)[C@@H]2C1 | > 30 | > 30 | –
CNC(=O)[C@]12CCC(C)(C)C[C@H]1C1=CC[C@@H]3[C@@]4(C)C(C=O)=C[C@@](C)(CO)[C@@H]4CC[C@@]3(C)[C@]1(C)CC2 | 7.41 | 2.38 | –
CNC(=O)[C@]12CCC(C)(C)C[C@H]1C1=CC[C@@H]3[C@@]4(C)C[C@@H](OC(C)=O)[C@H](OC(C)=O)[C@@](C)(COC(C)=O)[C@@H]4CC[C@@]3(C)[C@]1(C)CC2 | 16.5 | 0.93 | Ratio IC50 (PANC-1 [3]): 60
C=CCOC(=O)[C@]12CCC(C)(C)C[C@H]1C1=CC[C@@H]3[C@@]4(C)C(C=O)=C[C@@](C)(CO)[C@@H]4CC[C@@]3(C)[C@]1(C)CC2 | 0.55 | 0.84 | IC50 (A549): 820 nM; IC50 (SK-MEL-28): 530 nM; IC50 (A-375): 590 nM; IC50 (NCI-H2170): 1510 nM
CCCCOC(=O)[C@]12CCC(C)(C)C[C@H]1C1=CC[C@@H]3[C@@]4(C)C(C=O)=C[C@@](C)(CO)[C@@H]4CC[C@@]3(C)[C@]1(C)CC2 | 0.55 | 0.43 | IC50 (A549): 580 nM; IC50 (SK-MEL-28): 450 nM; selectivity ratio [5]: 6.5; IC50 at 72 h [6]: 2790 nM; IC50 (A-375): 550 nM; IC50 (NCI-H2170): 1300 nM
CCNC(=O)[C@]12CCC(C)(C)C[C@H]1C1=CC[C@@H]3[C@@]4(C)C[C@@H](OC(C)=O)[C@H](OC(C)=O)[C@@](C)(COC(C)=O)[C@@H]4CC[C@@]3(C)[C@]1(C)CC2 | 1.17 | 0.63 | Ratio IC50 (PANC-1 [3]): 89
CNC(=O)[C@]12CCC(C)(C)C[C@H]1C1=CC[C@@H]3[C@@]4(C)C[C@@H](O)OC[C@](C)(C=O)[C@@H]4CC[C@@]3(C)[C@]1(C)CC2 | 25.9 | 16.6 | –
CC1(C)CC[C@]2(C(N)=O)CC[C@]3(C)C(=CC[C@@H]4[C@@]5(C)C(C=O)=C[C@@](C)(CO)[C@@H]5CC[C@]43C)[C@@H]2C1 | 5.81 | 3.74 | –
CC1(C)CC[C@]2(C(=O)O)CC[C@]3(C)C(=CC[C@@H]4[C@@]5(C)C[C@@H](O)OC[C@](C)(C=O)[C@@H]5CC[C@]43C)[C@@H]2C1 | > 30 | > 30 | –
CCCCOC(=O)[C@]12CCC(C)(C)C[C@H]1C1=CC[C@@H]3[C@@]4(C)C[C@@H](O)OC[C@](C)(C=O)[C@@H]4CC[C@@]3(C)[C@]1(C)CC2 | 4.46 | 4.58 | –
CC1(C)CC[C@]2(C(N)=O)CC[C@]3(C)C(=CC[C@@H]4[C@@]5(C)C[C@@H](O)OC[C@](C)(C=O)[C@@H]5CC[C@]43C)[C@@H]2C1 | – | 29.3 | –
CCNC(=O)[C@]12CCC(C)(C)C[C@H]1C1=CC[C@@H]3[C@@]4(C)C(C=O)=C[C@@](C)(CO)[C@@H]4CC[C@@]3(C)[C@]1(C)CC2 | 3.43 | 4.15 | –
